According to ChEMBL document CHEMBL3120102, “Structure-based design, synthesis and biological evaluation of novel anthra[1,2-d]imidazole-6,11-dione homologues as potential antitumor agents” (2013):

What was measured:
Format in all cases: functional
MDA-MB-231 = test: Cytotoxicity against human MDA-MB-231 cells assessed as growth inhibition after 48 hrs by SRB assay
In short: (§1)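 NCI 60-cell-line screen, five-dose stage: each cell line exposed for 48 h to five concentrations spanning five log steps; cellular protein measured by sulforhodamine B colorimetry. A time-zero cell control and plates without drug are used to derive GI50, TGI and LC50 from log-concentration dose-response curves.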

SNB-75 = test: Cytotoxicity against human SNB75 cells assessed as growth inhibition after 48 hrs by SRB assay
In short: (§2)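 NCI 60-cell-line screen, two stages. Five-dose testing at […]. Cellular protein measured by sulforhodamine B colorimetry after 48 h drug exposure. A time-zero control and drug-free plates are used to derive GI50, TGI and LC50 from dose-response curves plotted as log10 concentration per cell line.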

SK-MEL-2 = test: Cytotoxicity against human SK-MEL-2 cells assessed as growth inhibition after 48 hrs by SRB assay; in short: as §1
IGROV-1 = test: Cytotoxicity against human IGROV1 cells assessed as growth inhibition after 48 hrs by SRB assay
In short: (§3)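 NCI 60-cell-line five-dose screen at […]. Drug exposure was 48 h, followed by sulforhodamine B protein staining. GI50, TGI and LC50 were calculated against a time-zero control and untreated plates, with dose–response curves plotted from log10 concentration.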

SK-MEL-5 = test: Cytotoxicity against human SK-MEL-5 cells assessed as growth inhibition after 48 hrs by SRB assay; in short: as §1
MCF7 = test: Cytotoxicity against human MCF7 cells assessed as growth inhibition after 48 hrs by SRB assay; in short: as §1
HOP-62 = test: Cytotoxicity against human HOP62 cells assessed as growth inhibition after 48 hrs by SRB assay; in short: as §3
[1] = (§4) Cytotoxicity against human UACC257 cells assessed as growth inhibition after 48 hrs by SRB assay; settings: UACC-257, 48 h; in short: as §2
UACC-257 = test: as §4; in short: as §2
MOLT-4 = test: Cytotoxicity against human MOLT4 cells assessed as growth inhibition after 48 hrs by SRB assay; in short: as §1
SW-620 = test: Cytotoxicity against human SW620 cells assessed as growth inhibition after 48 hrs by SRB assay; in short: as §2
A549 = test: Cytotoxicity against human A549 cells assessed as growth inhibition after 48 hrs by SRB assay; in short: as §3
SR = test: Cytotoxicity against human SR cells assessed as growth inhibition after 48 hrs by SRB assay; in short: as §2
NCI-H226 = test: Cytotoxicity against human NCI-H226 cells assessed as growth inhibition after 48 hrs by SRB assay; in short: as §1
KM12 = test: Cytotoxicity against human KM12 cells assessed as growth inhibition after 48 hrs by SRB assay; in short: as §3
K562 = test: Cytotoxicity against human K562 cells assessed as growth inhibition after 48 hrs by SRB assay; in short: as §3
SNB-19 = test: Cytotoxicity against human SNB19 cells assessed as growth inhibition after 48 hrs by SRB assay; in short: as §2
CAKI-1 = test: Cytotoxicity against human CAKI-1 cells assessed as cell growth at 10 uM after 48 hrs by SRB assay; settings: CAKI-1, 48 h, read-out: Activity
HL-60(TB) = test: Cytotoxicity against human HL-60(TB) cells assessed as growth inhibition after 48 hrs by SRB assay
In short: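 NCI 60-cell panel five-concentration stage (0.01, 0.1, 1, 10, 100) in HL-60(TB). Cellular protein was measured by sulforhodamine B colorimetry after 48 h of exposure. A time-zero cell control and untreated plates allowed calculation of GI50, TGI and LC50. These were read from log10 concentration dose-response curves.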

Malme-3M = test: Cytotoxicity against human MALME-3M cells assessed as growth inhibition after 48 hrs by SRB assay; in short: as §3
SK-MEL-28 = test: Cytotoxicity against human SK-MEL-28 cells assessed as growth inhibition after 48 hrs by SRB assay; in short: as §1
COLO 205 = test: Cytotoxicity against human COLO205 cells assessed as growth inhibition after 48 hrs by SRB assay; in short: as §3
SK-OV-3 = test: Cytotoxicity against human SKOV3 cells assessed as growth inhibition after 48 hrs by SRB assay; in short: as §1
HT-29 = test: Cytotoxicity against human HT-29 cells assessed as growth inhibition after 48 hrs by SRB assay; in short: as §3
ACHN = test: Cytotoxicity against human ACHN cells assessed as growth inhibition after 48 hrs by SRB assay; in short: as §3
U-251 = test: Cytotoxicity against human U251 cells assessed as growth inhibition after 48 hrs by SRB assay; in short: as §2
MDA-MB-435 = test: Cytotoxicity against human MDA-MB-435 cells assessed as growth inhibition after 48 hrs by SRB assay; in short: as §1
[2] = read-out: LC50 (the source's name)

For `CN(C)CCCSc1nc2ccc3c(c2[nH]1)C(=O)c1ccccc1C3=O`, the “growth inhibition (GI)” value (MDA-MB-231) was “Dose-dependent effect”, the GI50 (MDA-MB-231; MDA-MB-231, 48 h) was 4.96 µM and the TGI (MDA-MB-231; MDA-MB-231, 48 h) was 19.3 µM. The “growth inhibition (GI)” value (SNB-75) was “Dose-dependent effect”, the GI50 (SNB-75; SNB-75, 48 h) was less than 0.01 µM and the TGI (SNB-75; SNB-75, 48 h) was less than 0.01 µM. The “growth inhibition (GI)” value (SK-MEL-2) was “Dose-dependent effect”, the GI50 (SK-MEL-2; SK-MEL-2, 48 h) was 13.3 µM and the TGI (SK-MEL-2; SK-MEL-2, 48 h) was 26.3 µM. For the same molecule, the “growth inhibition (GI)” value (IGROV-1) was “Dose-dependent effect”, the GI50 (IGROV-1; IGROV-1, 48 h) was 0.329 µM and the TGI (IGROV-1; IGROV-1, 48 h) was 12.8 µM. The “growth inhibition (GI)” value (SK-MEL-5) was “Dose-dependent effect”, the GI50 (SK-MEL-5; SK-MEL-5, 48 h) was 11.1 µM and the TGI (SK-MEL-5; SK-MEL-5, 48 h) was 23.1 µM. The “growth inhibition (GI)” value (MCF7) was “Dose-dependent effect”, the GI50 (MCF7; MCF7, 48 h) was 0.202 µM and the TGI (MCF7; MCF7, 48 h) was 4.21 µM. The “growth inhibition (GI)” value (HOP-62) was “Dose-dependent effect”, the GI50 (HOP-62; HOP-62, 48 h) was 5.9 µM and the TGI (HOP-62; HOP-62, 48 h) was 21.2 µM. For the same molecule, the GI50 [1] was 19.8 µM, the TGI [1] was 34.1 µM and the “growth inhibition (GI)” value (UACC-257) was “Dose-dependent effect”. The “growth inhibition (GI)” value (MOLT-4) was “Dose-dependent effect”, the GI50 (MOLT-4; MOLT-4, 48 h) was 2.06 µM and the TGI (MOLT-4; MOLT-4, 48 h) was 6.6 µM. For the same molecule, the “growth inhibition (GI)” value (SW-620) was “Dose-dependent effect”, the GI50 (SW-620; SW-620, 48 h) was 1.99 µM and the TGI (SW-620; SW-620, 48 h) was 6.29 µM. The “growth inhibition (GI)” value (A549) was “Dose-dependent effect”, the TGI (A549; A549, 48 h) was 12.6 µM and the GI50 (SR) was 0.43 µM. The TGI (SR) was 3.47 µM, the “growth inhibition (GI)” value (SR) was “Dose-dependent effect” and the “growth inhibition (GI)” value (NCI-H226) was “Dose-dependent effect”. The TGI (NCI-H226; NCI-H226, 48 h) was 22.1 µM, the “growth inhibition (GI)” value (KM12) was “Dose-dependent effect” and the GI50 (KM12; KM12, 48 h) was 1.96 µM. The TGI (KM12; KM12, 48 h) was 7.24 µM, the CC50 (KM12; KM12, 48 h, read-out: LC50 (the source's name)) was 27.4 µM and the “growth inhibition (GI)” value (K562) was “Dose-dependent effect”. The GI50 (K562; K562, 48 h) was 2.04 µM, the TGI (K562; K562, 48 h) was 4.73 µM and the CC50 (K562; K562, 48 h, read-out: LC50 (the source's name)) was 13.6 µM. The “growth inhibition (GI)” value (SNB-19) was “Dose-dependent effect”, the GI50 (SNB-19; SNB-19, 48 h) was 7.2 µM and the TGI (SNB-19; SNB-19, 48 h) was 20.7 µM. The growth at 10 µM (CAKI-1) was -14.9%, the “growth inhibition (GI)” value (HL-60(TB)) was “Dose-dependent effect” and the GI50 (HL-60(TB); HL-60, 48 h) was 2.41 µM. For the same molecule, the TGI (HL-60(TB); HL-60, 48 h) was 8.52 µM, the GI50 (Malme-3M) was 13.9 µM and the TGI (Malme-3M) was 27 µM. For the same molecule, the “growth inhibition (GI)” value (Malme-3M) was “Dose-dependent effect”, the CC50 (Malme-3M; [2]) was 52.4 µM and the “growth inhibition (GI)” value (SK-MEL-28) was “Dose-dependent effect”. For the same molecule, the GI50 (SK-MEL-28; SK-MEL-28, 48 h) was 13.5 µM, the TGI (SK-MEL-28; SK-MEL-28, 48 h) was 26.3 µM and the “growth inhibition (GI)” value (COLO 205) was “Dose-dependent effect”. The GI50 (COLO 205; COLO 205, 48 h) was 3.41 µM, the TGI (COLO 205; COLO 205, 48 h) was 17.1 µM and the “growth inhibition (GI)” value (SK-OV-3) was “Dose-dependent effect”. The GI50 (SK-OV-3; SK-OV-3, 48 h) was 1.72 µM, the TGI (SK-OV-3; SK-OV-3, 48 h) was 20.7 µM and the “growth inhibition (GI)” value (HT-29) was “Dose-dependent effect”. It also gave a GI50 (HT-29; HT-29, 48 h) of 1.04 µM, a TGI (HT-29; HT-29, 48 h) of 2.61 µM and a CC50 (HT-29; HT-29, 48 h, read-out: LC50 (the source's name)) of 6.53 µM. The GI50 (ACHN) was 1.74 µM, the TGI (ACHN) was 15 µM and the “growth inhibition (GI)” value (ACHN) was “Dose-dependent effect”. The CC50 (ACHN; [2]) was 38.7 µM, the “growth inhibition (GI)” value (U-251) was “Dose-dependent effect” and the GI50 (U-251; U-251, 48 h) was 10.1 µM. The TGI (U-251; U-251, 48 h) was 22 µM, the CC50 (U-251; U-251, 48 h, read-out: LC50 (the source's name)) was 48 µM and the “growth inhibition (GI)” value (MDA-MB-435) was “Dose-dependent effect”. It also gave a GI50 (MDA-MB-435; MDA-MB-435, 48 h) of 10.4 µM and a TGI (MDA-MB-435; MDA-MB-435, 48 h) of 22.2 µM.
